ChEMBL document CHEMBL3272061, “Experiments of synthesis of dl-camptothecin. 4. Synthesis and antileukemic activity of dl-camptothecin analogues” (J Med Chem, 1976)
Activity calls are given as the source filed them. No cut-off for these calls is given here.

Legend:
[1] = tested on: L1210; experiment: Antileukemic activity against mouse L1210 cells allografted in BDF1 mouse assessed as increase in life span of host at 69.4 umol/kg, ip relative to control; format: functional
Method in brief: (§1)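 BDF1 mice, 5 weeks old, were inoculated ip with 5×10^5 L1210 cells; test groups had 4 males and 4 females, controls 5 males and 5 females. A single ip dose was given on the day after inoculation, as a suspension in vehicle for the insoluble compounds. Read-out was increase in life span over controls, with survivors past 30 days counted as 30 days.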

[2] = tested on: L1210; experiment: Antileukemic activity against mouse L1210 cells allografted in BDF1 mouse assessed as host survival at 69.4 umol/kg, ip after 30 days; format: functional, organism-based
Method in brief: (§2)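 BDF1 mice, 5 weeks old; test groups four males + four females, controls five + five. 5×10^5 L1210 cells in 0.1 ml saline given ip. Compound, suspended in suspending vehicle (sodium salt dissolved), injected ip once on the day after inoculation. Survival followed to 30 days; mice surviving beyond 30 days counted as 30 days and scored as survivor fraction; activity as increased life span over controls.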

[3] = tested on: L1210; experiment: Antileukemic activity against mouse L1210 cells allografted in BDF1 mouse assessed as increase in life span of host at 139 umol/kg, ip relative to control; format: functional
Method in brief: (§3)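 BDF1 mice, 5 weeks old, were inoculated ip with 5×10^5 L1210 cells in 0.1 ml saline. Test groups were 4 male and 4 female mice; controls were 5 male and 5 female. Insoluble compounds were suspended in vehicle. Dosing was ip, either once on the day after inoculation or daily for 5 days. Read-out was increase in life span over controls. Mice alive beyond 30 days were counted as 30 days and scored as survivors.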

[4] = tested on: L1210; experiment: Antileukemic activity against mouse L1210 cells allografted in BDF1 mouse assessed as host survival at 139 umol/kg, ip after 30 days; format: functional, organism-based; method in brief: as §3
[5] = tested on: L1210; experiment: Antileukemic activity against mouse L1210 cells allografted in BDF1 mouse assessed as host survival at 5.58 umol/kg, ip after 30 days; format: functional, organism-based; conditions: 5.56 umol/kg, in the assay text read “5.56 umol/kg” for “5.58 umol/kg”; method in brief: as §2
[6] = tested on: L1210; experiment: Antileukemic activity against mouse L1210 cells allografted in BDF1 mouse assessed as host survival at 27.8 umol/kg, ip after 30 days; format: functional, organism-based; method in brief: as §3
[7] = Solubility of the compound; format: physicochemical
[8] = tested on: L1210; experiment: Antileukemic activity against mouse L1210 cells allografted in BDF1 mouse assessed as increase in life span of host at 71.8 umol/kg, ip relative to control; format: functional; method in brief: as §1
[9] = tested on: L1210; experiment: Antileukemic activity against mouse L1210 cells allografted in BDF1 mouse assessed as host survival at 26.3 umol/kg, ip after 30 days; format: functional, organism-based; method in brief: as §3
[10] = tested on: L1210; experiment: Antileukemic activity against mouse L1210 cells allografted in BDF1 mouse assessed as increase in life span of host at 287 umol/kg, ip relative to control; format: functional; method in brief: as §1
[11] = tested on: L1210; experiment: Antileukemic activity against mouse L1210 cells allografted in BDF1 mouse assessed as host survival at 287 umol/kg, ip after 30 days; format: functional, organism-based; method in brief: as §3
[12] = tested on: L1210; experiment: Antileukemic activity against mouse L1210 cells allografted in BDF1 mouse assessed as increase in life span of host at 26.3 umol/kg, ip relative to control; format: functional; method in brief: as §1
[13] = tested on: L1210; experiment: Antileukemic activity against mouse L1210 cells allografted in BDF1 mouse assessed as increase in life span of host at 5.74 umol/kg, ip relative to control; format: functional; method in brief: as §1
[14] = tested on: L1210; experiment: Antileukemic activity against mouse L1210 cells allografted in BDF1 mouse assessed as host survival at 5.74 umol/kg, ip after 30 days; format: functional, organism-based; method in brief: as §3
[15] = tested on: L1210; experiment: Antileukemic activity against mouse L1210 cells allografted in BDF1 mouse assessed as increase in life span of host at 28.7 umol/kg, ip relative to control; format: functional; method in brief: as §1
[16] = tested on: L1210; experiment: Antileukemic activity against mouse L1210 cells allografted in BDF1 mouse assessed as increase in life span of host at 144 umol/kg, ip relative to control; format: functional; method in brief: as §3
[17] = tested on: L1210; experiment: Antileukemic activity against mouse L1210 cells allografted in BDF1 mouse assessed as host survival at 28.7 umol/kg, ip after 30 days; format: functional, organism-based; method in brief: as §3
[18] = tested on: L1210; experiment: Antileukemic activity against mouse L1210 cells allografted in BDF1 mouse assessed as host survival at 5.56 umol/kg, po qd for 4 days measured after 30 days; format: functional, organism-based
[19] = tested on: L1210; experiment: Antileukemic activity against mouse L1210 cells allografted in BDF1 mouse assessed as host survival at 5.56 umol/kg, ip qd for 5 days measured after 30 days; format: functional, organism-based; method in brief: as §3
[20] = tested on: L1210; experiment: Antileukemic activity against mouse L1210 cells allografted in BDF1 mouse assessed as host survival at 13.8 umol/kg, ip qd for 5 days measured after 30 days; format: functional, organism-based; method in brief: as §3
[21] = tested on: L1210; experiment: Antileukemic activity against mouse L1210 cells allografted in BDF1 mouse assessed as host survival at 5.56 umol/kg, sc qd for 5 days measured after 30 days; format: functional, organism-based
[22] = tested on: L1210; experiment: Antileukemic activity against mouse L1210 cells allografted in BDF1 mouse assessed as host survival at 13.8 umol/kg, po qd for 4 days measured after 30 days; format: functional, organism-based
[23] = tested on: L1210; experiment: Antileukemic activity against mouse L1210 cells allografted in BDF1 mouse assessed as host survival at 1.11 umol/kg, ip qd for 5 days measured after 30 days; format: functional, organism-based; method in brief: as §3
[24] = tested on: L1210; experiment: Antileukemic activity against mouse L1210 cells allografted in BDF1 mouse assessed as host survival at 278 umol/kg, ip after 30 days; format: functional, organism-based; method in brief: as §3
[25] = tested on: L1210; experiment: Antileukemic activity against mouse L1210 cells allografted in BDF1 mouse assessed as host survival at 5.21 umol/kg, ip after 30 days; format: functional, organism-based; method in brief: as §3
[26] = tested on: L1210; experiment: Antileukemic activity against mouse L1210 cells allografted in BDF1 mouse assessed as host survival at 1.11 umol/kg, sc qd for 5 days measured after 30 days; format: functional, organism-based
[27] = tested on: L1210; experiment: Antileukemic activity against mouse L1210 cells allografted in BDF1 mouse assessed as host survival at 27.8 umol/kg, po qd for 4 days measured after 30 days; format: functional, organism-based
[28] = tested on: L1210; experiment: Antileukemic activity against mouse L1210 cells allografted in BDF1 mouse assessed as host survival at 13.8 umol/kg, sc qd for 5 days measured after 30 days; format: functional, organism-based
[29] = tested on: L1210; experiment: Antileukemic activity against mouse L1210 cells allografted in BDF1 mouse assessed as host survival at 27.8 umol/kg, sc qd for 5 days measured after 30 days; format: functional, organism-based
[30] = tested on: L1210; experiment: Antileukemic activity against mouse L1210 cells allografted in BDF1 mouse assessed as increase in life span of host at 27.9 umol/kg, ip relative to control; format: functional; method in brief: as §1
[31] = tested on: L1210; experiment: Antileukemic activity against mouse L1210 cells allografted in BDF1 mouse assessed as host survival at 4.87 umol/kg, ip after 30 days; format: functional, organism-based; method in brief: as §3
[32] = species: Mus musculus; experiment: Toxicity in mouse L1210 cells allografted BDF1 mouse; format: organism-based
[33] = tested on: L1210; experiment: Antileukemic activity against mouse L1210 cells allografted in BDF1 mouse assessed as increase in life span of host at 4.87 umol/kg, ip relative to control; format: functional; method in brief: as §1
[34] = tested on: L1210; experiment: Antileukemic activity against mouse L1210 cells allografted in BDF1 mouse assessed as increase in life span of host at 69.8 umol/kg, ip relative to control; format: functional; method in brief: as §1

With `CCC1(CC)C(=O)OCc2c1cc1n(c2=O)Cc2cc3ccccc3nc2-1` the ILS at 69.4 µmol/kg [1] was 5%, the Activity [2] was “inactive” and the ILS at 139 µmol/kg [3] was -11%. For the same compound, the Activity [4] was “inactive”, the Activity [5] was “inactive” and the Activity [6] was “inactive”. The solubility [7] was “Insoluble”.

With `CCC1(O)C(=O)OCc2c1cc1n(c2=O)Cc2cc3ccccc3nc2-1` (racemic) the ILS at 71.8 µmol/kg [8] was > 155%, the Activity [9] was “inactive” and the ILS at 287 µmol/kg [10] was -43%. For the same compound, the Activity [11] was “inactive”, the ILS at 26.3 µmol/kg [12] was 6% and the ILS at 5.74 µmol/kg [13] was 16%. The Activity [14] was “inactive”, the ILS at 28.7 µmol/kg [15] was 84% and the ILS at 144 µmol/kg [16] was > 60%. The solubility [7] was “Insoluble” and the Activity [17] was “inactive”.

For `C=CCC1(O)C(=O)OCc2c1cc1n(c2=O)Cc2cc3ccccc3nc2-1` (racemic), the Activity [18] was “inactive”, the Activity [19] was “inactive” and the Activity [20] was “inactive”. For the same compound, the Activity [21] was “inactive”, the Activity [22] was “inactive” and the Activity [23] was “inactive”. The Activity [24] was “inactive”, the Activity [25] was “inactive” and the Activity [4] was “inactive”. The Activity [14] was “inactive”, the Activity [26] was “inactive” and the Activity [6] was “inactive”. For the same compound, the Activity [27] was “inactive”, the Activity [28] was “inactive” and the Activity [29] was “inactive”.

With `C#CCC1(O)C(=O)OCc2c1cc1n(c2=O)Cc2cc3ccccc3nc2-1` (racemic) the ILS at 27.9 µmol/kg [30] was > 117%, the Activity [31] was “inactive” and the Activity [32] was “Toxic”. The ILS at 4.87 µmol/kg [33] was 58%, the solubility [7] was “Insoluble” and the ILS at 69.8 µmol/kg [34] was > 149%.
